The values that follow come from the RNAGym collection of RNA variant scans (doi:10.1038/nmeth.2970).

The chains are these.
B1: GFP aptamer (parent)
chain: GCUUCUGGACUGCGAUGGGAGCACGAAACGUCGUGGCGCAAUUGGGUGGGGAAAGUCCUUAAAAGAGGGCCACCACAGAAGC

The data set covers variants of B1. Kind of data set: HiTS-RAP. Particulars: with EGFP. Summed up:
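Aptamer DNA templates carrying a T7 promoter and ter site were sequenced on an Illumina GAIIx flowcell, then transcribed in situ by T7 RNA polymerase and halted by GST-Tus (30 minutes, 37°C). Clusters were imaged after 30-minute room-temperature equilibration with EGFP-mOrange at 0.04 nM to 625 nM in fivefold steps. Intensities were decay-corrected, normalised to sequencing intensity and averaged per sequence. Kd came from weighted Hill fits per lane, geometrically averaged over three lanes, with non-rising sequences set to 125 nM.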
With A9U, the Kd was found to be 6.86 nM.
Take A9C: the Kd stood at 8 nM.
Under A9G stands 14.8 nM.
On to A27G G46A, for which the Kd turned out to be 12.7 nM.
In the case of A15G A27G it was 5.3 nM; in that of C10U C32U, 6.54 nM; in that of A28G A77G, 2.55 nM.
As for G30U, the Kd worked out at 3.95 nM.
For G30C, the Kd amounted to 4.2 nM.
In the case of G30A, the Kd stood at 4.37 nM.
Turning to U31C A79G, the Kd is 3.52 nM.
As to C13G, the Kd came to 6.37 nM.
Take C13U: the Kd turned out to be 4.53 nM.
For the variant C13A, the Kd turned out to be 14.6 nM.
In the case of G18U it was no less than 125 nM; in that of G18A, no less than 125 nM.
In the case of G18C, the Kd was no less than 125 nM.
As for A20G A41G, the Kd was 19.6 nM.
Consider C10U A20G, for which the Kd came out at 3.79 nM.
In the case of A27G A77G it was 4.47 nM; in that of U34C A41G, 2.74 nM; in that of C37U A77G, 2.53 nM.
Consider G25A G33A, for which the Kd amounted to 11.9 nM.
With U16C A28G, the Kd was found to be 4.74 nM.
A20G A79G: the Kd was 37.9 nM.
As for C13U C58U, the Kd came out at 0.942 nM.
Regarding G25A U31C, the Kd is 3.75 nM.
As to C10U U34C, the Kd was 4.37 nM.
For A20G A62G, the Kd amounted to 13.1 nM.
Under G7C stands 88.1 nM; under G7U, 23.4 nM; under G7A, 43.8 nM.
With A20G A26G, the Kd was 7.96 nM.
Consider C10U G33A, for which the Kd worked out at 29.6 nM.
With U11C A27G, the Kd is 3.8 nM.
For the variant A20G U60A, the Kd amounted to 7.33 nM.
On to U3C, for which the Kd turned out to be 4.42 nM.
As for U3G, the Kd turned out to be 5.4 nM.
For the variant U3A, the Kd came out at 3.51 nM.
On to A23G C74U, for which the Kd was 2.27 nM.
Consider A41G A77G, for which the Kd is 7.24 nM.
In the case of C10U U47C, the Kd is 1.58 nM.
Regarding G30A A75G, the Kd was determined as 41.1 nM.
For the variant A27G G33A, the Kd was 5.11 nM.
As to C24U A27G, the equilibrium dissociation constant (Kd) turned out to be 7.09 nM.
For C32U C70U, the Kd was 11.5 nM.
Under C37U U43C stands 12.8 nM; under G25A C58U, 2.17 nM; under C24U C37U, 6.91 nM.
A28G A41G: the Kd was found to be 2.01 nM.
In the case of C13U U43C, the Kd was found to be 8.72 nM.
C29A: the Kd stood at 3.32 nM.
Regarding C29G, the Kd turned out to be 4.09 nM.
C29U: the Kd came out at 4.49 nM.
With A28G U42C, the Kd was 6.79 nM.
As to C13U A26G, the Kd is 2.37 nM.
Take A27G C73U: the Kd amounted to 10.5 nM.
With G21A, the Kd is no less than 125 nM.
For G21C, the Kd amounted to 5.13 nM.
G21U: the Kd is 6 nM.
Under U34G stands 6.01 nM; under U34A, 30.6 nM; under U34C, 24.2 nM.
G33A: the Kd stood at 11.6 nM.
In the case of G33U, the Kd came to 35.1 nM.
With G33C, the Kd was no less than 125 nM.
With A15G, the Kd worked out at 4.76 nM.
For A15C, the Kd worked out at 66.2 nM.
Under A15U stands 10.3 nM.
Take C13U A41G: the Kd worked out at 10 nM.
Turning to A40G A77G, the Kd came out at 4.67 nM.
As to C10U C73U, the Kd worked out at 5.31 nM.
Under U11C A28G stands 15.9 nM.
As for U31C G44A, the Kd was found to be 1.82 nM.
As for G8A G14A, the Kd is 20.2 nM.
Consider A28G, for which the Kd came to 4.55 nM.
Take A28C: the equilibrium dissociation constant (Kd) worked out at 6.92 nM.
Consider A28U, for which the Kd is 4.46 nM.
In the case of A27G C70U, the Kd is 17 nM.
In the case of A23G U31C it was 3.06 nM; in that of C13U A28G, 3.77 nM.
As to A27G U43C, the Kd is 4.45 nM.
Under G12C stands 30.6 nM; under G12U, 18.9 nM; under G12A, 22.4 nM.
Consider C24G, for which the Kd worked out at 13.2 nM.
With C24A, the Kd turned out to be 10.6 nM.
With C24U, the Kd was 4.82 nM.
In the case of G30A C73U it was 0.856 nM; in that of C13U A27G, 7.37 nM; in that of C32U C74U, 11.9 nM.
As to G30A G33A, the Kd worked out at 27.8 nM.
With U4A, the Kd worked out at 4.17 nM.
Consider U4C, for which the Kd is 7.99 nM.
Regarding U4G, the Kd was 4.6 nM.
For the variant G19C, the Kd was no less than 125 nM.
Consider G19A, for which the Kd came out at 48.3 nM.
Take G19U: the Kd is no less than 125 nM.
As to A23G U34C, the Kd stood at 1.23 nM.
Take A20G G25A: the Kd was 10.8 nM.
Regarding A26G A41G, the Kd was 2.97 nM.
On to G17A, for which the Kd was no less than 125 nM.
For G17C, the Kd was no less than 125 nM.
As for G17U, the Kd is 5.8 nM.
Under A20G C58U stands 11.5 nM.
On to C29U U34C, for which the Kd came out at 20.1 nM.
In the case of A26G U31C it was 3.77 nM.
Regarding A41G, the Kd was 5.96 nM.
For A41U, the Kd worked out at 4.87 nM.
With A41C, the Kd was found to be 10.1 nM.
For the variant A27G G30A, the Kd was found to be 2.45 nM.
Consider U11A, for which the Kd stood at 4.13 nM.
Take U11G: the Kd was 3.81 nM.
With U11C, the Kd turned out to be 24.2 nM.
G8U: the Kd came to 5.56 nM.
Regarding G8A, the Kd came to 26.7 nM.
As for G8C, the Kd is 61.5 nM.
In the case of G25A U43C, the Kd came out at 2.24 nM.
C32U A79G: the Kd worked out at 5.26 nM.
Under A27G C37U stands 3.28 nM; under U11C A40G, 4.63 nM; under A28G C37U, 7.93 nM.
Under A27G C32U stands 3.03 nM; under A27G C71U, 17.8 nM.
In the case of A41G U43C, the Kd was determined as 12.7 nM.
Turning to A20G G30A, the Kd worked out at 30.3 nM.
For A40G C73U, the Kd amounted to 4.47 nM.
Consider G25A A27G, for which the Kd came to 5.68 nM.
Under U34C A77G stands 18 nM; under C32A, 3.24 nM; under C32U, 4.26 nM.
Under C32G stands 4.95 nM.
Turning to A27G U34C, the Kd was 9.07 nM.
Regarding A28G C58U, the dissociation constant (Kd) came to 1.28 nM.
Under A28G G46A stands 14.2 nM.
Under A26G C73U stands 5.43 nM; under G25A A77G, 3.54 nM; under U31C A40G, 4.07 nM.
In the case of C22U G68A, the Kd was 18 nM.
In the case of C32U U43C, the Kd came to 2.27 nM.
On to G25A C74U, for which the Kd was 4.63 nM.
As for G25A A28G, the Kd amounted to 5.89 nM.
For the variant G25A C32U, the Kd is 13.6 nM.
With A26G C32U, the Kd worked out at 5.01 nM.
On to C13U A40G, for which the Kd was found to be 3 nM.
With C10U C29U, the Kd came out at 3.83 nM.
For A41G C74U, the Kd came to 5.07 nM.
As to G25U, the Kd was determined as 3.87 nM.
In the case of G25C, the Kd was 7 nM.
Under G25A stands 5 nM.
In the case of C24U A28G it was 2.43 nM; in that of C10U C13U, 15.1 nM; in that of A23G A27G, 5.79 nM.
Consider C22U A27G, for which the Kd stood at 9.49 nM.
C24U G33A: the Kd is 5.72 nM.
Regarding C29U C74U, the Kd is 1.86 nM.
Consider G25A A26G, for which the Kd was 6.06 nM.
Under G14A stands 7.34 nM; under G14C, 25.1 nM.
Take G14U: the Kd was 4.92 nM.
As to C13U C70U, the Kd was determined as 2.02 nM.
A28G G44A: the dissociation constant Kd is 4.96 nM.
For the variant C13U U42C, the Kd stood at 3.54 nM.
Consider U42A, for which the Kd turned out to be 31.8 nM.
Take U42C: the Kd is 6.72 nM.
On to A28G U60C, for which the Kd is 13.9 nM.
For the variant C37U, the Kd worked out at 19.1 nM.
